# Results as given in PMC4351919 (Journal of biological inorganic chemistry : JBIC : a …, 2014).
# What was measured:
# [1] = Determination of aqueous solubility; assay type: physicochemical; conditions: Milli-Q water, room temperature
# In short: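 Modified OECD method. Saturated solutions made in Milli-Q water at room temperature with repeated ultrasonication. Undissolved material removed through a 0.45 μm filter. Filtrate diluted in 1 % HNO3, and platinum quantified by ICP-MS (RF 1500 W, 194Pt/195Pt monitored, Re internal isotope, 10 replicates) to calculate solubility.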
# [2] = Lipophilicity as chromatographic retention factor log kw; assay type: physicochemical; conditions: RP-HPLC, extrapolated to 0 % MeOH
# In short: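 RP-HPLC on a C18 column (4.6 × 250 mm, 5 μm) at 25 °C, 1 ml/min, isocratic 0.1 % TFA(aq)/MeOH, UV 210 nm, with uracil for dead time t0. Each compound run in triplicate at ≥3 MeOH compositions; k = (tR − t0)/t0. log kw obtained by linear extrapolation of log k versus %MeOH to 0 % MeOH.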
# [3] = Lipophilicity as n-octanol/water partition coefficient; assay type: physicochemical; conditions: shake flask
# In short: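 Modified OECD shake-flask method. Compound dissolved in water pre-saturated with 1-octanol, and aqueous Pt measured by ICP-MS after dilution in 1 % HNO3. Solution then mixed 1:1 with water-saturated 1-octanol and shaken 1 h. After phase separation, aqueous Pt re-measured; octanol content taken as the loss from the stock to give log Po/w.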
# [4] = tested on: murine leukemia model L1210; assay: Cytotoxicity assay; assay type: cell-based; conditions: read-out: IC50 mean ± SD, L1210; MTT assay, 72 h exposure
# In short: (§1)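 Cells (L1210 in RPMI 1640; CT-26 in DMEM/F12; both with 10 % FCS, 37 °C, 5 % CO2) seeded at 2 × 10^3/well and allowed 24 h recovery. 10 mM DMSO stocks serially diluted in medium; final DMSO ≤0.5 %. After 72 h exposure, viability read by MTT (EZ4U). IC50 reported as mean ± SD of at least three independent experiments.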
# [5] = tested on: murine colon cancer cell model CT-26; assay: Cytotoxicity assay; assay type: cell-based; conditions: MTT assay, 72 h exposure; for IC50: read-out: IC50 mean ± SD, CT-26
# In short: as §1
# [6] = Tissue distribution of platinum after single dose oral administration; assay type: in vivo, Balb/c mice; conditions: 2 h after single oral dose 40 mg/kg, mice
# [7] = assay type: in vivo, Balb/c mice; conditions: CT-26-bearing mice
# CH1 = conditions: read-out: IC50 (CH1); MTT assay, 96 h exposure; cited from earlier work
# SW480 = conditions: read-out: IC50 (SW480); MTT assay, 96 h exposure; cited from earlier work
# A549 = conditions: read-out: IC50 (A549); MTT assay, 96 h exposure; cited from earlier work
# [8] = SEC-ICP-MS study in mice serum after single dose oral administration; assay type: in vivo; conditions: serum 2 h after single oral dose
# In short: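 Balb/c mice dosed orally once at 40 mg/kg (water, 1 % DMSO). Under anesthesia at 2 h, blood taken by heart puncture; serum isolated (3000 rpm, 10 min, twice), stored at −20 °C, then diluted in PBS. SEC on Superdex 200 (10–600 kDa), 100 mmol/l ammonium acetate pH 7.4, 0.7 ml/min, with online ICP-MS Pt trace. References: compounds in PBS, fresh or after 1 and 24 h at 37 °C.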
# CT-26 cells = assay: Anticancer activity against CT-26 cells in vivo; design: species or system Balb/c mice; conditions: CT-26-bearing mice, i.p. days 4, 7, 11, 14; 8.5 mg/kg for 1, 10 mg/kg for 2
# In short: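 CT-26 cells (5 × 10^5) injected s.c. into right flank of female Balb/c mice. Test compound given i.p. as freshly prepared aqueous solution on days 4, 7, 11 and 14. Daily distress checks. Tumor size measured regularly by caliper; volume = length × width²/2. Mice sacrificed at day 15, 24 h after last dose.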
# [9] = 15 min after oral application, clinical trials; cited from earlier work
# [10] = cited from earlier work
SMILES,Aqueous solubility [1],Lipophilicity (log kw) [2],Lipophilicity (log Po/w) [3],IC50 [4],IC50 [5],Percentage of platinum amount found in serum relative to the administered platinum dose [6],Platinum level in serum [6],IC50 (CH1),IC50 (SW480),IC50 (A549),other results
"CC[NH][Pt]([Cl])([Cl])([NH]CC)([O]C(=O)CCC(=O)OCC)[O]C(=O)CCC(=O)OCC [Compound 1, (OC-6-33)-dichloridobis((4-ethoxy)-4-oxobutanoato)bis(ethylamine)platinum(IV)]",1940 ± 20 µg/mL,2.87 ± 0.01,0.72 ± 0.03,1500 ± 400 nM,5700 ± 200 nM,~ 16 % Pt,~ 2 μg/ml,61 ± 15 nM,300 ± 50 nM,1000 ± 400 nM,"Platinum level in blood pellet [6]: ~ 1 μg/g; Platinum level in kidneys [6]: ~ 4 μg/g; Platinum level in liver [6]: ~ 9 μg/g; Platinum level in lungs [6]: ~ 1 μg/g; Increase of platinum level in tumor at the higher oral dose ([7]; 51.7 vs 34.1 mg/kg p.o., multiple dose): up to 30%"
"[NH2][Pt]1([NH2])([O]C(=O)CCC(=O)NC2CCCC2)([O]C(=O)CCC(=O)NC2CCCC2)[O]C(=O)C2(CCC2)C(=O)[O]1 [Compound 2, (OC-6-33)-diammine(cyclobutane-1,1-dicarboxylato)bis((4-cyclopentylamino)-4-oxobutanoato)platinum(IV)]",10200 ± 40 µg/mL,2.99 ± 0.06,0.77 ± 0.06,> 50000 nM,> 50000 nM,~ 1.5 % Pt,~ 0.15 μg/ml,15000 ± 5000 nM,> 500000 nM,> 500000 nM,"Platinum accumulation in all organ samples [6]: less than 0.5 μg/g; Free intact platinum(IV) complex in serum [8]: ~ 5%; In vivo anticancer activity (tumor volume), intraperitoneal application (CT-26 cells): inactive; Platinum in liver, kidney and serum after i.p. versus oral administration ([7]; 10 mg/kg i.p. vs 40 mg/kg p.o., multiple dose): tenfold higher; Platinum concentrations in all tissues after oral application ([7]; multiple dose p.o. 40 mg/kg, day 15): < 0.5 µg/g"
"CC(=O)[O][Pt]([NH2])([Cl])([Cl])([NH]C1CCCCC1)[O]C(C)=O [Satraplatin, (OC-6-43)-bis(acetato)amminedichlorido(cyclohexylamine)platinum(IV), reference compound]",100 ± 10 µg/mL,1.49 ± 0.03,0.23 ± 0.01,2500 ± 200 nM,2900 ± 300 nM,~ 4 % Pt,,100 ± 20 nM,1500 ± 100 nM,6400 ± 400 nM,Fold more active than 1 in CT-26 cells [5]: ~ 2 fold; Times lower platinum concentrations in the investigated tissues than compound 1 [6]: 2-3 times; Presence of intact parent drug in serum [8]: absence of intact satraplatin; Parent drug in patients' plasma ultrafiltrate [9]: no parent drug was detected
N.N.O=C([O-])C1(C(=O)[O-])CCC1.[Pt+2] [carboplatin],,,,,,,,,,,Injected dose recovered in urine [10]: ~90%
